Data published in ChEMBL document CHEMBL4725388, “Characterization of Aminobenzylphenols as Protein Disulfide Isomerase Inhibitors in Glioblastoma Cell Lines” (J Med Chem, 2020).
The source made the active and inactive calls. The calls are words filed in the database; no cut-off is given here.

Assays:
[1] = target: T1, Protein disulfide-isomerase (Homo sapiens, UniProt P07237); experiment: Binding affinity to recombinant human wild-type N-terminal His-tagged PDIA1 expressed in Escherichia coli strain BL21(DE3) assessed as change in melting temperature at 100 uM by ROX dye based thermal shift assay
Target sequence in this assay (P07237 18-508 limits assumed): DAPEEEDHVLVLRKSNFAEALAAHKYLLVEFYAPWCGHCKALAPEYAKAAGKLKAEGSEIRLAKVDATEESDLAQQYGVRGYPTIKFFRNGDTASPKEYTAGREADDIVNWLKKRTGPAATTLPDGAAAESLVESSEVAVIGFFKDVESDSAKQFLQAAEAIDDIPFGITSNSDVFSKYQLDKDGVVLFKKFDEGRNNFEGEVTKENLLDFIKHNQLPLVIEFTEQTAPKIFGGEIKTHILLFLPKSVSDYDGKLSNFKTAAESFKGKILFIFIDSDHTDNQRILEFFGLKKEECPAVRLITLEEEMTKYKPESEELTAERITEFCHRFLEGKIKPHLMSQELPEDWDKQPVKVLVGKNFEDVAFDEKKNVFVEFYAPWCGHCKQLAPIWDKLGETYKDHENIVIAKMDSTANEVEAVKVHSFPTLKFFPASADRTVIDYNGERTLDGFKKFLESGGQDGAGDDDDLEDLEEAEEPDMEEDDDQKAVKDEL

[2] = target: T1, Protein disulfide-isomerase; experiment: Displacement of ANS from recombinant human wild-type N-terminal His-tagged PDIA1 expressed in Escherichia coli strain BL21(DE3) at 100 uM measured after 1 hr by fluorescence assay
Target sequence in this assay (P07237 18-508 limits assumed): as above

[3] = target: T1, Protein disulfide-isomerase; experiment: Inhibition of recombinant human wild-type N-terminal His-tagged PDIA1 expressed in Escherichia coli strain BL21(DE3) at 10 uM using bovine insulin as substrate preincubated for 1 hr followed by substrate addition in presence of N-acetyl cysteine
Summary of the method: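 Compound incubated with N-acetyl cysteine before addition to the PDI reductase assay with PDIA1, at a final compound concentration of 10 μM.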
Target sequence in this assay (P07237 18-508 limits assumed): as above

[4] = target: T1, Protein disulfide-isomerase; experiment: Inhibition of recombinant human wild-type N-terminal His-tagged PDIA1 expressed in Escherichia coli strain BL21(DE3) at 10 uM using bovine insulin as substrate preincubated for 1 hr followed by substrate addition in presence of glutathione
Summary of the method: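 Glutathione added to the PDI reaction buffer before 10 μM compound; screening done with 5 mM GSH, reductase assay DTT at 500 μM.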
Target sequence in this assay (P07237 18-508 limits assumed): as above

U-87 MG [5] = experiment: Cytotoxicity against human U-87 MG cells assessed as growth inhibition at 30 uM measured after 72 hrs by MTT assay relative to control; assay type: functional, U-87MG ATCC; details: read-out: GI
Summary of the method: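 Single-concentration screen: percent inhibition of cell growth at 30 μM in U-87 MG and MIA PaCa-2 cells by MTT.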

[6] = target: T1, Protein disulfide-isomerase; experiment: Inhibition of recombinant human wild-type N-terminal His-tagged PDIA1 expressed in Escherichia coli strain BL21(DE3) using bovine insulin as substrate preincubated for 1 hr followed by substrate addition
Summary of the method: (§1)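 IC50 from dose-response curves; PDI reductase assay for enzyme, MTT in U-87 MG cells for cytotoxicity; mean ± SD of at least three independent experiments.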
Target sequence in this assay (P07237 whole entry): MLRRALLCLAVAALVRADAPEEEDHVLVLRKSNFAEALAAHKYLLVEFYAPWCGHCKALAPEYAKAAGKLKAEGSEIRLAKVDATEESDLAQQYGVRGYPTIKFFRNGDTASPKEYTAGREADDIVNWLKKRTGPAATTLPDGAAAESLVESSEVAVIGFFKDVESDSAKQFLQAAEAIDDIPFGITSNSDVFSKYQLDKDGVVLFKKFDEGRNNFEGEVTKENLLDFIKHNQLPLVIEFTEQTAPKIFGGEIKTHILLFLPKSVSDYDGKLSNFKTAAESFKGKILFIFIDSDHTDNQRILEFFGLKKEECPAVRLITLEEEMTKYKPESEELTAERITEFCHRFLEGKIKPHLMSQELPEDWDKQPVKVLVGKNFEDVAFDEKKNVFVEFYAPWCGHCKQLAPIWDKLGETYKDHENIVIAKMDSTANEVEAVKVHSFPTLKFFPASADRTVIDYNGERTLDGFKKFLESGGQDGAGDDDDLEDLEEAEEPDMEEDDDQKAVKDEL

U-87 MG [7] = experiment: Cytotoxicity against human U-87 MG cells assessed as growth inhibition measured after 72 hrs by MTT assay; assay type: functional, cell-based, U-87MG ATCC; summary of the method: as §1
[8] = target: T1, Protein disulfide-isomerase; experiment: Binding affinity to recombinant human wild-type N-terminal His-tagged PDIA1 expressed in Escherichia coli strain BL21(DE3) assessed as increase in protein mass at 100 uM measured after 30 mins in presence of GSTO1 and GRP78 by Q-TOF MS analysis relative to control
Summary of the method: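 100 μM compound incubated 30 min with a mix of 10 μM PDI, 10 μM GSTO1 and 10 μM GRP78 (GRP78 as non-specific binding control); protein masses read by QTOF MS before/after.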
Target sequence in this assay (P07237 18-508 limits assumed): as the sequence (P07237 18-508 limits assumed) above

[9] = target: T1, Protein disulfide-isomerase; experiment: Displacement of PACMA57 from recombinant human wild-type N-terminal His-tagged PDIA1 expressed in Escherichia coli strain BL21(DE3) at 100 uM measured after overnight incubation by gel-based imaging analysis
Target sequence in this assay (P07237 18-508 limits assumed): as above

[10] = target: T1, Protein disulfide-isomerase; experiment: Inhibition of recombinant human wild-type N-terminal His-tagged PDIA1 expressed in Escherichia coli strain BL21(DE3) assessed as ratio of Kinact to Ki using bovine insulin as substrate preincubated for 5 to 60 mins followed by substrate addition; details: time min 5-60
Summary of the method: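 Activity measured in PDI reductase assay (insulin substrate, absorbance followed over time) at several inhibitor concentrations and preincubation times of 5 to 60 minutes; kinact/KI derived from concentration- and time-dependent inhibition curves.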

[11] = target: T1, Protein disulfide-isomerase; experiment: Inhibition of recombinant human wild-type N-terminal His-tagged PDIA1 expressed in Escherichia coli strain BL21(DE3) at 10 uM using bovine insulin as substrate preincubated for 1 hr followed by substrate addition in absence of glutathione
[12] = target: T1, Protein disulfide-isomerase; experiment: Binding affinity to recombinant human wild-type N-terminal His-tagged PDIA1 expressed in Escherichia coli strain BL21(DE3) assessed as adduct formation at 100 uM measured after 30 mins in presence of DTT by Q-TOF MS analysis
Summary of the method: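 Recombinant PDI at 10 μM incubated 30 min with 100 μM compound and 100 μM DTT before injection; adducts detected by quadrupole time-of-flight mass spectrometry.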

[13] = target: T1, Protein disulfide-isomerase; experiment: Inhibition of recombinant human wild-type N-terminal His-tagged PDIA1 expressed in Escherichia coli strain BL21(DE3) at 1.1 to 90 uM using bovine insulin as substrate preincubated for 1 hr followed by substrate addition in presence of glutathione; details: dose microM 1.1-90, time 1.0 hrs
Homo sapiens = organism: Homo sapiens; experiment: Binding affinity to recombinant human wild-type N-terminal His-tagged PDIA1 C53S mutant expressed in Escherichia coli strain BL21(DE3) assessed as adduct formation at 100 uM measured after 30 mins in presence of DTT by Q-TOF MS analysis
U-87 MG [14] = experiment: Inhibition of colony formation in BSO-treated human U-87 MG cells at 0.3 to 30 uM measured after 10 to 14 days by crystal violet staining based assay; assay type: functional, cell-based; details: U-87MG ATCC, dose microM 0.3-30, time day 10-14
Summary of the method: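 U-87 MG cells pretreated with BSO for 24 hours before compound addition; read-out by colony formation assay.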

[15] = target: T1, Protein disulfide-isomerase; experiment: Irreversible inhibition of recombinant human wild-type N-terminal His-tagged PDIA1 expressed in Escherichia coli strain BL21(DE3) at 400 uM using bovine insulin as substrate preincubated for 30 mins followed by 100-fold dilution substrate addition further incubated for 1 hr and subsequent substrate addition; details: time 1.5 hrs

Compound	IC50 [6] [µM]	IC50 (U-87 MG [7]) [µM]	further results
N#Cc1cccc(/C=C/C(=O)c2ccc(O)cc2)c1			ΔTm [1]: 1.55 °C; inhibition [2]: Active; inhibition [3]: inactive; inhibition [4]: inactive
COc1cccc(C(c2ccc3cccnc3c2O)N2CCOCC2)c1OC (stereo not drawn)	0.39	33	inhibition of growth at 30 µM (U-87 MG [5]): 74%
Oc1cc2c(cc1C(c1ccc(F)cc1)N1CCCCC1)CCC2 (stereo not drawn)	> 30		Activity [8]: inactive; inhibition [9]: inactive
COC(=O)C1(C)c2[nH]c3ccccc3c2CCN1C(=O)CCl (stereo not drawn)			Ratio [10]: 1.7 10^2/M/s
CN(C)c1ccc(C(Nc2ncccn2)c2cc3c(cc2O)OCO3)cc1 (stereo not drawn)			inhibition [4]: 64%; inhibition [11]: 88%
Oc1c(C(c2ccc(F)cc2)N2CCN(C(c3ccc(F)cc3)c3ccc4cncnc4c3O)CC2)ccc2cncnc12 (stereo not drawn)			Activity [12]: Active; inhibition [13]: Active; Activity (Homo sapiens): Active; inhibition (U-87 MG [14]): Active
COc1cc(C(c2cc3c(cc2O)OCO3)N2CCCC2)cc(OC)c1OC (stereo not drawn)	0.18	24.2	
COc1cccc(C(c2cc3c(cc2O)OCO3)N2CCOCC2)c1OC (stereo not drawn)	1.06	32	inhibition of growth at 30 µM (U-87 MG [5]): 66%; Activity [12]: Active; fold change (FC) [8]: 2; inhibition [15]: inactive
NC(=O)NC(c1ccc(O)cc1)c1cc2c(cc1O)OCO2 (stereo not drawn)	> 40	> 10	
Oc1cc2c(cc1C(c1ccc(F)cc1)N1CCCCC1)OCO2 (stereo not drawn)	0.27	> 30	
Oc1cc2c(cc1C(c1ccc3c(c1)OCO3)N1CCCCC1)OCO2 (stereo not drawn)	0.35	> 10	
Cc1ccnc(NC(c2ccc(F)cc2)c2ccc3cccnc3c2O)c1 (stereo not drawn)	0.14	> 10	
Oc1ccccc1C(c1cc2c(cc1O)OCO2)N1CCOCC1 (stereo not drawn)	0.34	> 30	
Oc1cc2c(cc1C(c1ccc(F)cc1)N1CCCC1)OCO2 (stereo not drawn)	< 0.2	> 30	
CCc1ccc(C(Nc2ccccn2)c2ccc3cccnc3c2O)cc1 (stereo not drawn)	0.17	9.3	
Oc1cc2c(cc1C(c1ccc3c(c1)OCO3)N1CCCC1)OCO2 (stereo not drawn)	0.023	> 30	
Oc1cc2c(cc1C(c1ccc(F)cc1)n1ccnc1)OCO2 (stereo not drawn)	0.67	> 10	
COc1cc(C(c2cc3c(cc2O)OCO3)N2CCOCC2)ccc1O (stereo not drawn)	0.23	27.1	
Cc1ccnc(NC(c2ccc([N+](=O)[O-])cc2)c2ccc3cccnc3c2O)c1 (stereo not drawn)	0.53	3.4	
Cc1ccnc(NC(c2ccc(C(F)(F)F)cc2)c2ccc3cccnc3c2O)c1 (stereo not drawn)	26.5	2.1	
Cc1ccnc(NC(c2ccccc2Cl)c2ccc3cccnc3c2O)c1 (stereo not drawn)	> 40	9.9	
Oc1c(C(c2ccc(F)cc2)N2CCCCC2)ccc2cccnc12 (stereo not drawn)	0.69	37	inhibition of growth at 30 µM (U-87 MG [5]): 54%
Cc1ccnc(NC(c2ccccc2)c2ccc3cccnc3c2O)c1 (stereo not drawn)	< 0.2	> 10	

Compound	IC50 [6] [µM]	IC50 (U-87 MG [7]) [µM]	further results
COc1ccc(C(Nc2cc(C)ccn2)c2ccc3cccnc3c2O)cc1O (stereo not drawn)	0.15	> 10	
CNC(=O)NC(c1ccc2c(c1)OCO2)c1cc2c(cc1O)OCO2 (stereo not drawn)	> 40	> 10	
C#CC(=O)N(c1ccc(OC)cc1OC)C(C(=O)NCC(=O)OCC)c1cccs1 (stereo not drawn)			ΔTm [1]: 0.18 °C; Ratio [10]: 2 10^2/M/s; inhibition [3]: inactive; inhibition [4]: inactive
COc1cc(C(Nc2ccccn2)c2cc3c(cc2O)OCO3)cc(OC)c1O (stereo not drawn)	0.17	> 10	
Oc1c(C(c2ccc(F)cc2)N2CCNCC2)ccc2cncnc12 (stereo not drawn)	1.2		Activity [12]: Active; inhibition [4]: 44%; inhibition [11]: 100%; Activity (Homo sapiens): Active; inhibition (U-87 MG [14]): inactive
CNC(=O)NC(c1ccc(F)cc1)c1cc2c(cc1O)OCO2 (stereo not drawn)	> 30	> 10	
COc1ccc(C(c2cc3c(cc2O)OCO3)N2CCOCC2)cc1 (stereo not drawn)	0.13	> 10	
COc1ccc(C(Nc2ncccn2)c2cc3c(cc2O)OCO3)cc1 (stereo not drawn)	1.3	> 10	
Cc1ccnc(NC(c2cccc(F)c2)c2ccc3cccnc3c2O)c1 (stereo not drawn)	0.35	9.2	
COc1cc(OC)c(C(c2cc3c(cc2O)OCO3)N2CCOCC2)c(OC)c1 (stereo not drawn)	0.98	13.6	
COc1ccccc1C(c1cc2c(cc1O)OCO2)N1CCOCC1 (stereo not drawn)	0.33	27.7	
COc1cccc(C(c2cc3c(cc2O)OCO3)N2CCCC2)c1O (stereo not drawn)	1.65	> 10	
COc1cccc(C(c2cc3c(cc2O)OCO3)N2CCOCC2)c1O (stereo not drawn)	0.9	> 10	
Cc1ccnc(NC(c2ccc(OCc3ccccc3)cc2)c2ccc3cccnc3c2O)c1 (stereo not drawn)	0.62	9.3	
COc1ccc(C(c2cc3c(cc2O)OCO3)N2CCCC2)c(OC)c1 (stereo not drawn)	0.36	> 30	
Oc1c(C(Nc2ccccc2)c2ccccc2)ccc2cccnc12 (stereo not drawn)	0.11	> 10	
COc1ccc(C(c2cc3c(cc2O)OCO3)N2CCCCC2)c(OC)c1 (stereo not drawn)	2.59	> 30	
CCc1ccc(C(Nc2cc(C)ccn2)c2ccc3cccnc3c2O)cc1 (stereo not drawn)	5.39	8.9	
COc1cccc(C(Nc2ncccn2)c2cc3c(cc2O)OCO3)c1O (stereo not drawn)	9.02	> 10	
Cc1cc(C)c(C(Nc2ccccn2)c2ccc3cccnc3c2O)c(C)c1 (stereo not drawn)	0.19	10	
Oc1cc2c(cc1C(c1ccc3c(c1)OCO3)N1CCOCC1)OCO2 (stereo not drawn)	< 0.2	> 30	
Cc1ccc(C(Nc2ccccn2)c2ccc3cccnc3c2O)cc1 (stereo not drawn)	0.46	> 10	
Oc1cc2c(cc1C(Nc1ccccn1)c1ccc3c(c1)OCO3)OCO2 (stereo not drawn)	0.072	> 10	
